Screens: PubChem, several laboratories
In the library only some 2.5% were active in any assay of this set; here they are far more common.
HTR2A ag = mouse HTR2A agonism via beta-arrestin recruitment. P35363. CHO-K1 mHTR2A beta-arrestin complementation, luminescence; percent of 30 µM serotonin response. activation, % at 7.6 µM. 360,000 tested, 0.66% active. AID 624169;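 active = activation above a run cutoff, the mean activation of all tested compounds plus 3 SD, cut at about 14% in these data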;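 note: 0% = plate median of compound wells and 100% = 30 µM serotonin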
dFosB act-1 = enhances mouse delta FosB homodimer DNA binding; AID 493131; purified delta FosB, TAMRA-CDK5 oligo fluorescence polarization; percent of positive-control signal above neutral wells; activation, % at 25 µM; 340,000 tested, 0.99% active;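 active = mean activation above about 17%, with every replicate also reaching it, limit read from the data, passing the limit was not always enough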
Target sequence (P13346 whole entry, looked up): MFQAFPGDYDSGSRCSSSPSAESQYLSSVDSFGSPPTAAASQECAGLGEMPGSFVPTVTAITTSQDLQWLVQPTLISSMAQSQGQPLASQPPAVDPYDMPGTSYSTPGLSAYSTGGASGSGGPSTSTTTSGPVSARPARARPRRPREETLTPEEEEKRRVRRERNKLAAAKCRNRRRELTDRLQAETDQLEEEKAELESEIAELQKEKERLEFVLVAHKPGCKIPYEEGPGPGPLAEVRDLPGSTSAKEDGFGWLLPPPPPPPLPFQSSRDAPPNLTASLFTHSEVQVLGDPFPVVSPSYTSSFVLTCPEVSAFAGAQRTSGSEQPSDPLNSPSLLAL
VIM-2 inh = blocks Pseudomonas aeruginosa VIM-2 metallo-beta-lactamase; purified VIM-2, nitrocefin hydrolysis, epi-absorbance fluorescence; AID 1527; 290,000 tested, 0.89% active; inhibition, % at 5.6 µM;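 active = inhibition above the mean of all tested compounds plus 3 SD, cutoff set per screening run, cut at about 7.5% in these data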;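 note: red hydrolysis product quenches plate fluorescence so inhibitors raise well fluorescence; 0% = enzyme with DMSO and 100% = DMSO without enzyme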
IMP-1 inhibitor = inhibitors of Pseudomonas aeruginosa IMP-1 metallo-beta-lactamase. purified IMP-1, nitrocefin hydrolysis, epi-absorbance fluorescence. inhibition, % at 5.6 µM. 290,000 tested, 0.45% active;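 active = inhibition above the mean plus 3 SD of all compounds in the same screening run, cut at about 4.5% in these data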;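 note: 0% = IMP-1 with DMSO and 100% = DMSO wells lacking enzyme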
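System: purified IMP-1; amount: IMP-1 0.2 nM before substrate addition; compound: single dose, 5.6 µM; times: 25 °C, 15 min preincubation, 25 min reaction; signal: Epi-absorbance via hydrolysed-nitrocefin quenching of white-plate fluorescence, 480/530 nm, EDTA stop; benchmarks: DMSO with and without IMP-1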
dFosB act-2 = enhances mouse delta FosB homodimer binding to DNA; purified delta FosB, TAMRA-CDK5 oligo fluorescence polarization; normalised: neutral wells 0, positive control 100; activation, % at 24.9 µM; AID 588690; shares compounds with dFosB act-1; 2,400 tested, under 10 active;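 active = highest replicate activation at or above 34% and every replicate reaching that threshold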;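 note: higher polarization means more probe DNA bound by delta FosB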
* marks the source's active call; other numbers are inactive results; ? = inconclusive; / = not tested or not shown.

SMILES | HTR2A ag | dFosB act-1 | VIM-2 inh | IMP-1 inhibitor | dFosB act-2
O=C(Nc1cccc2ccccc12)OCc1ccccc1 | -7 | 1 | / | / | /
O=C(Nc1ccc2nn(-c3ccccc3)nc2c1)c1ccc2c(c1)OCCO2 | -2 | 1 | -2 | -1 | /
CN1CCN(c2ccc(NC(=O)COc3ccc4ccccc4c3)cc2)CC1 | -3 | -18 | 6 | 0 | /
O=C(O)CN1C(=O)c2cccc3c(Br)ccc1c23 | 3 | -1 | 0 | -2 | /
Cc1ccc(NCC(=O)Nc2cccc(F)c2)cc1S(=O)(=O)N1CCCCCC1 | -3 | 4 | -3 | -3 | /
O=C(Nc1ccc(NC(=O)c2ccc3c(c2)OCCO3)cc1)c1ccccc1 | -11 | 35* | -2 | -1 | 1
COc1ccc(C2Nc3ccccc3C(=O)N2c2ccc(C)cc2)cc1Cn1nc(C)c([N+](=O)[O-])c1C (stereo not drawn) | 1 | -8 | -1 | -2 | /
COc1ccc2c(c1)c(=O)c(C(=O)c1ccc(F)cc1)cn2CC(=O)Nc1ccc(F)cc1 | -3 | 20* | -1 | -2 | -3
COc1ccc(/C=C2/C(=O)C(C)(C(C)C)CCC2C)cc1 (stereo not drawn) | 5 | -1 | 0 | -2 | /
C/C(=N\NC(=O)c1ccc(CN(C)S(=O)(=O)c2ccc(C)cc2)cc1)c1ccc(OC(F)F)cc1 | -1 | 26* | -4 | -4 | -2
Nc1c(C(=O)NCc2ccc3c(c2)OCO3)nnn1CC(=O)Nc1ccc(Br)cc1 | 6 | 51* | -4 | 1 | 5
CCc1ccccc1NC(=O)CCc1nc(-c2ccc(C)cc2)no1 | -1 | 21* | -2 | -2 | 8
Cc1cccc(NC(=O)C2(C)CC3c4ccccc4C2c2ccccc23)c1 (stereo not drawn) | 11 | 29* | -2 | -2 | 5
CCN(CC)CCN=c1c(C)nc(C#N)c(N)n1O | 4 | / | / | / | /
Cc1sc2nc(SCC(=O)Nc3ccc(S(N)(=O)=O)cc3)[nH]c(=O)c2c1C | 3 | 101* | -2 | 0 | 0
O=C(CN1C(=O)S/C(=C\c2ccccc2)C1=O)NNC(=O)c1ccccc1O | -1 | 48* | -1 | 0 | 4
CC(NC(=O)COC(=O)CN1C(=O)NC2(CCCC2)C1=O)c1ccc(F)cc1 (stereo not drawn) | -8 | -8 | / | / | /
CCCCn1c(N)c(N(CC(C)C)C(=O)C2CCN(S(=O)(=O)c3ccc(OCC)cc3)CC2)c(=O)[nH]c1=O | 0 | 19* | / | / | 4
CCc1ccc(CNC(=O)C2CCCN(c3nnc(C)c4c(C)n(-c5ccccc5)nc34)C2)cc1 (stereo not drawn) | 1 | 31* | -1 | 0 | ?
Cc1ccc([N+](=O)[O-])cc1NC(=S)NC(=O)CC(C)(C)C | -4 | -16 | 3 | 0 | /
CC(C)C[C@@H](CN1CCCC1CN1C(=S)NC[C@@H]1Cc1ccc(O)cc1)N1C[C@H](Cc2ccccc2)N(CCc2ccccc2)C1=S (stereo partly drawn) | -2 | 61* | / | / | 6
Oc1ccccc1-c1nc(NCC2CCCO2)c2ccccc2n1 (stereo not drawn) | -1 | -5 | 0 | -4 | /
COc1ccc(OC)c(CC(=O)N2CCc3cc(OC)c(OC)cc3C2)c1 | 9 | 5 | -1 | -5 | /
CC(C)CC(NC(=O)C(Cc1ccc(OCc2ccccc2)cc1)NC(=O)OC(C)(C)C)C(N)=O (stereo not drawn) | -2 | 30* | -2 | -3 | 1
OC(CN1CCCCC1)Cn1c2ccccc2c2cc(Br)ccc21 (stereo not drawn) | -4 | 40* | -1 | -2 | 2
SMILES | HTR2A ag | dFosB act-1 | VIM-2 inh | IMP-1 inhibitor | dFosB act-2
Cc1ncc(CN2CCC(CO)(CCc3ccccc3)CC2)s1 | -3 | -10 | 0 | -2 | /
O=C(CCCN1C(=O)S/C(=C\c2ccccc2)C1=O)NNC(=O)c1ccccc1O | 5 | 1 | -6 | -2 | /
O=C(COc1ccc2ccccc2c1)NC1=NCCS1 | -5 | 54* | -2 | -1 | 7
O=C(NCc1ccccn1)c1ccc2c(=O)n3nc(Nc4ccccc4)sc3nc2c1 | 8 | 27* | 2 | 1 | 4
Cc1ccc(C)c(NC(=O)C2CC3c4ccccc4C2c2ccccc23)c1 (stereo not drawn) | 1 | 40* | -2 | -2 | 0
COc1ccc(C(=O)Cn2cnc3ccc(Cl)cc3c2=O)cc1F | 1 | 26* | -2 | -2 | 0
COc1ccccc1C1CC(=O)Oc2c(C(C)C)ccc(C)c21 (stereo not drawn) | -2 | -6 | / | / | /
O=C(NCc1csc(-c2cccs2)n1)Nc1cccc(Cl)c1 | -2 | 66* | -2 | -3 | 6
Cc1cc(N2CCN(C(c3ccccc3)c3ccccc3)CC2)n2ncnc2n1 | -3 | -13 | -1 | 0 | /
COC(=O)c1c(NC(=O)c2cccc([N+](=O)[O-])c2)sc(C(N)=O)c1C | 1 | 29* | -1 | -1 | -7
COc1ccc(-c2c(C#N)c(N)nc(Sc3ccc(Cl)cc3)c2C#N)cc1 | -4 | 121* | 0 | 1 | 2
COc1ccc(-c2c(-c3cc(OC)cc(OC)c3)n(C)c3ccc(-c4ccc(S(N)(=O)=O)cc4)cc23)cc1 | -4 | -2 | / | / | /
O=C(Nc1cnccn1)Nc1ccc(Cl)cc1Cl | 1 | 34* | -3 | -4 | 6
COc1cc(O)c(C(CCN2CCN(c3ccccc3)CC2)c2ccc3c(c2)OCO3)c(OC)c1 (stereo not drawn) | -12 | -7 | / | / | /
Cc1ccc(S(=O)(=O)N2CCCCC2)cc1C(=O)NCc1ccc(S(N)(=O)=O)cc1 | -5 | 2 | / | / | /
COc1ccc(NC(=O)c2cc(-c3cc(F)ccc3OCC3CCCO3)n[nH]2)c(C)c1 (stereo not drawn) | -3 | / | / | / | /
O=C(Nc1cccnc1)c1cc(-c2ccc(Cl)cc2Cl)on1 | -6 | 62* | -3 | -4 | 2
Cc1ccc(-n2nc3c(=O)n(C(C)C(=O)NCc4ccccc4Cl)nc(C)c3c2C)cc1 (stereo not drawn) | 0 | 28* | -8 | -5 | 1
CCOc1ccc(NC(=O)N2CCN(S(C)(=O)=O)CC2)cc1 | 4 | 3 | -5 | -4 | /
COc1ccc(CC(=O)NCc2ccccc2)cc1 | -2 | -8 | -2 | -1 | /
COc1cccc(C(=O)N=c2sc3cc(S(C)(=O)=O)ccc3n2C)c1 | -1 | 27* | -2 | -2 | 2
COc1ccc(CCC(=O)NCCc2nc3ccccc3[nH]2)cc1 | 1 | -4 | 0 | -2 | /
O=C(CCc1nc2ccccc2c(=O)[nH]1)NNC(=O)COc1ccccc1Cl | 5 | 56* | / | / | 1
O=C(Nc1nccs1)c1ccc(CSc2ccccc2)o1 | -2 | -5 | -1 | -1 | /
CCCCn1nnnc1C(c1ccc(OC)cc1)N1CCN(C/C=C/c2ccccc2)CC1 (stereo not drawn) | -4 | / | / | / | /
CCOc1ccc(Oc2ccc(NC(=O)[C@@H](NC(N)=O)[C@@H](C)CC)cc2)cc1 | 3 | 31* | -3 | -3 | 1
COCCCNC(=O)Cn1ncc2c(=O)oc3ccccc3c21 | 1 | 2 | -2 | -2 | /
